Hits are enriched below; roughly 2.1% of the tested compounds scored in any of these assays.
Hsp70 act: Hsp70 transcriptional activation, primary screen | actives 0.04% (n = 200,000) | HeLa Hsp70 promoter luciferase reporter, luminescence; scaled: vehicle 0, proteasome-inhibitor control 100% | AID 1203 | activation, % at 10 µM;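 active = activation above the mean across all tested compounds plus 3 SD, cutoff set per campaign, cut at about 5.5% in these data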;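 also: 100% = MG132 at 30 µM as the positive control and 0% = DMSO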
MT stabilize HCS: microtubule stabilization, imaging screen; HeLa tubulin immunostaining HCS, 24 h; share of cells brighter than vehicle mean+2SD; % tubulin-high responders, % at 10 µM; actives 0.83% (n = 200,000);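 active = plate Z-score above 3 for both tubulin-high and condensed-nucleus cell shares, with cell loss under 80%, at 10 µM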;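 also: anti alpha tubulin signal scored within the nucleus-defined area of each cell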
Autophagy mod: alters autophagy in cells. MEF GFP-LC3 puncta imaging; test concentration mostly 10 µM. calls only at 10 µM (by protocol). actives 0.98% (n = 190,000);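 active = percentage of spot-positive cells more than 3 SD above its plate mean, without a fluorescence outlier flag or 80% toxicity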;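 also: spot-positive cell cutoff set from DMSO-treated cells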
b-catenin transl: beta-catenin nuclear translocation modulation; HeLa beta-catenin nuclear translocation, immunofluorescence imaging; nuclear translocation activity, % at 5 µM; AID 1665; actives 0.3% (n = 190,000);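 active = nuclear translocation activity above 50% at 5 µM, with a well cell count of 50 or more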;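 also: per-cell ratio of nuclear to cytoplasmic median beta-catenin stain intensity; plate controls were DMSO negative control for no effect and GSK-3 inhibitor IX positive control for full effect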
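Read-out: Nuclear/cytoplasmic beta-catenin signal ratio, % activation | Assay system: Human HeLa cell line | Times: 24 h compound exposure at 37°C, 5% CO2 | Signal: Fluorescence imaging of beta-catenin antibody stain plus DAPI | Dosing: 5 µM primary, 0.02–20 µM confirmation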
Dynein cargo inh: blocks dynein driven cargo transport along microtubules. z-score, hits read low. actives 0.47% (n = 220,000). 3617.4 mouse cells, GR-EGFP nuclear translocation imaging; test concentration mostly 20 µM; stimulated with dexamethasone, 1 µM; active compounds read low;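 active = plate z-score of nuclear minus cytoplasmic receptor signal below a set negative limit, without overly bright fluorescence or cell loss, cut at about -3.5 in these data, passing the limit was not always enough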;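 also: z-score of nuclear minus cytoplasmic ring GR-EGFP intensity difference per well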
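Buffer or medium: tetracycline-free induction medium containing charcoal-stripped FBS / Reagent: dexamethasone agonist, 1.0 µM final, for 30 min / Technique: automated 10x imaging of fixed Hoechst-stained cells / Times: induction 48 h, compound 1 h, agonist 30 min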
Numbers without * were called inactive; i = inactive; . = no result given; + = active, no number.

SMILES	Hsp70 act	MT stabilize HCS	Autophagy mod	b-catenin transl	Dynein cargo inh
Cc1cccc(-c2c3c(=O)n(C)c(=O)n(C)c3c3nnc4ccccc4n23)c1	0	2	+	.	-0.15
Cc1ccc2nc(NC(=O)CCNS(=O)(=O)c3cccs3)sc2c1	0	3	i	-3	3.7
CC(C)(C)c1ccc(C(CC(=O)O)NC(=O)c2ccccc2F)cc1 (stereo not drawn)	0	5	i	-1	-0.73
Cn1c(=O)c(=O)n(C)c2cc(S(=O)(=O)N3CCCC3C(=O)NCc3cccs3)ccc21 (stereo not drawn)	.	.	.	1	0.69
O=S(=O)(/C(=C/c1ccc(C(F)(F)F)cc1)c1nc2ccccc2[nH]1)c1ccccc1	3	54	i	38	-2.6
Cc1ccc(S(=O)(=O)N2CCCCC2)cc1NC(=O)CNCc1ccco1	.	.	.	-2	0.55
O=C(CS(=O)(=O)Cc1ccccc1)NCc1ccco1	0	3	i	0	-0.16
CCC1CCCCN1CCCNC(=O)c1cc2c(=O)[nH]c3ccccc3c2n1C (stereo not drawn)	0	1	i	-1	-0.66
Cc1ccccc1Nc1cccc2nonc12	0	1	i	3	0.57
COC(=O)c1c(C)[nH]c(-c2csc(N)n2)c1C	0	13*	i	0	-0.2
N=C1C(c2nc3ccccc3s2)=C(O)CN1Cc1ccco1	0	3	+	-2	-0.93
COc1ccc(/C=C(\C#N)c2nc3ccc(C)cc3[nH]2)cc1Oc1ccc(C(F)(F)F)cc1[N+](=O)[O-]	0	4	+	1	-0.3
O=C(CCS(=O)(=O)c1ccc(Cl)cc1)Nc1ccc(N2CCOCC2)cc1	.	.	.	-2	-0.39
COc1ccc(C(=O)c2ccc(OC)cc2OC)cc1	.	.	.	56*	0.14
COC(=O)c1cc(C(=O)c2ccc(Cl)cc2)n2c(=O)/c(=C\N(C)C)sc12	0	3	+	6	-0.34
Cc1ccc2nc(SCC(=O)Nc3ccccc3N3CCOCC3)c(C#N)cc2c1	-1	46*	+	-6	-0.98
C#CCOCCOCCOCCNc1nc(N2CCOCC2)nc(N2CCN(C(=O)[C@H](CCC(=O)O)n3cc(C(N)[C@H](C)CC)nn3)CC2)n1 (stereo partly drawn)	1	1	i	3	1.8
O=C(N/N=C/c1cn(-c2ccccc2)nc1-c1ccc(F)cc1)c1ccc2c(c1)OCO2	0	16*	i	1	-0.39
COc1ccc(Nc2nc(-c3ccccc3)nc3ccccc23)cc1S(=O)(=O)N1CCOCC1	.	.	.	0	-0.66
O=C(CSc1nnc(-c2ccccc2)c(-c2ccccc2)n1)NCc1ccco1	0	43*	i	-2	-1.3
CCS(=O)(=O)c1ccc(O)c(NC(=O)Nc2ccccc2OC)c1	.	.	.	1	-1.3
O=C(CN1CCC(O)(c2cccc(F)c2)CC1)NCCc1c[nH]c2ccccc12	.	.	.	0	-0.62
Cc1cc(NC(=O)CSc2nc(-c3ccco3)cc(C(F)(F)F)n2)n(-c2ccccc2)n1	0	44*	i	12	0.089
O=C(NCC1OCCc2ccccc21)c1cc(COc2c(F)cccc2F)on1 (stereo not drawn)	0	3	i	0	0.61
COc1cccc(NC(=S)/C(=C(\[O-])c2ccc([N+](=O)[O-])cc2)[n+]2ccccc2)c1	0	2	i	0	-0.46
SMILES	Hsp70 act	MT stabilize HCS	Autophagy mod	b-catenin transl	Dynein cargo inh
CC1CCc2cccc3c2N1c1cc(C#N)c(C#N)cc1O3 (stereo not drawn)	0	15	+	.	-0.31
CN(c1ccccc1C(=O)N1CCN(c2cccc(Cl)c2)CC1)S(C)(=O)=O	0	5	i	.	0.19
N#Cc1ccc(Sc2nc3ccccc3[nH]2)cc1C#N	0	4	i	-5	2.4
O=C(NCc1ccccc1Cl)C1CCN(c2cnccn2)CC1	0	4	i	-2	0.16
Cc1cc(C)c2nc(NC(=O)c3cc(C)on3)sc2c1	0	1	i	.	2.2
O=C(Nc1ccc2[nH]c(=O)[nH]c2c1)c1c(F)c(F)c(F)c(F)c1F	0	3	i	-3	-1.1
N#Cc1ccc(-c2ccco2)nc1SCC(=O)c1ccc(Cl)cc1	0	4	+	-3	-1.4
COc1cc(-c2cc(C(=O)Nc3ccc(S(=O)(=O)NCc4ccco4)cc3)c3ccccc3n2)cc(OC)c1OC	0	3	+	.	-0.62
c1ccc(-c2cn3nc(-c4ccccc4)c(-c4ccccc4)nc3n2)cc1	0	1	+	0	-0.36
CCc1ccc2[nH]c(=O)c(CN(CCN(CC)CC)C(=O)Nc3ccccc3OC)cc2c1	0	3	+	-1	-0.6
O=C(CSc1nncc2ccccc12)N1CCCCC1	0	2	i	-3	-0.69
Cc1cc(Cn2ccnc2)c(C)cc1Cn1ccnc1	0	43*	i	-1	-0.35
COc1ccc(N2CC(C(=O)N/N=C/c3ccc([N+](=O)[O-])cc3)CC2=O)cc1 (stereo not drawn)	0	3	i	-1	0.56
CCOc1ccc(-c2cc(C(=O)N3CCN(C)CC3)c3ccccc3n2)cc1	0	2	i	.	-0.23
CCN1C(=O)/C(=C\c2cn(-c3ccccc3)nc2-c2cccnc2)SC1=S	0	1	+	0	0.9
CCCN(Cc1cc2cc(OC)ccc2[nH]c1=O)C(=O)c1ccncc1	0	13*	i	0	-0.68
O=[N+]([O-])c1ccc(N/N=C/c2c[nH]c3ccccc23)c(S(=O)(=O)Nc2ccc(Cl)cc2)c1	0	4	+	1	-2.6
COc1ccccc1S(=O)(=O)Cc1ccc(C(=O)N2CCN(c3cccc(Cl)c3)CC2)o1	0	48*	i	44	-0.47
COc1ccc(C2CC(c3ccc4ccccc4c3)=NN2C(=O)CNC2CCCCC2)cc1 (stereo not drawn)	0	3	+	0	0.72
CCOC(=O)C1CCCN(C(=O)c2ccc(Cn3c(=S)[nH]c4cc(C(=O)OC)ccc4c3=O)cc2)C1 (stereo not drawn)	0	18*	i	.	0.42
COc1ccc(C2SCC(=O)N2CCc2ccc(OC)c(OC)c2)cc1 (stereo not drawn)	0	18*	i	82*	1
CNC(=O)C1(C)C=CCN1C(=O)c1ccccc1 (stereo not drawn)	-1	5	i	.	1.9
Cc1c2ccccc2nc2c(F)c(NC(C)C)c(F)c(F)c12	0	12	+	10	-3.2
Cc1ccc(N(CCC#N)C(=O)CSc2ccc3c(c2)OCCO3)cc1	0	3	i	-3	-0.84
CC(C)CC(=O)Nc1nc2ccc(S(=O)(=O)N3CCOCC3)cc2s1	0	49*	i	2	0.7
